Legend:
Penicillium digitatum [1] = experiment: Fungicidal activity against TBZ-sensitive Penicillium digitatum infected Nova mandarins assessed as postharvest green mold incidence at 600 mg/L treated for 1 min at 20 degC at 20 hr after fungal conidial inoculation measured after 5 days of storage at 20 degC in presence of 1% SBC (water Rvb = 96.7%); format: functional
Procedure, shortened: (§1)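 Fruit were surface-disinfected in 1 g/L hypochlorite for 30 s, rinsed, dried, then wounded twice equatorially (2 mm × 2 mm rod). Inoculation was a 1 min dip in P. digitatum conidia, 1 × 10^5 conidia/mL final. Fruit were held 20 h at 20 °C and 90% RH, dipped 1 min (SBC wt/vol), and air-dried. Storage was 20 °C, 90% RH. Decay incidence (% fruit with lesions) was scored at 5 d for mandarins and 7 d for oranges. Three replicates of 40 fruit were used; arcsin-transformed data were compared by LSD, p ≤ 0.05.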

Penicillium digitatum [2] = experiment: (§2) Fungicidal activity against TBZ-sensitive Penicillium digitatum infected Valencia oranges assessed as postharvest green mold incidence at 400 mg/L treated for 1 min at 40 degC at 20 hr after fungal conidial inoculation measured after 7 days of storage at 20 degC in presence of 0.5% SBC (water Rvb = 42.5%); format: functional; procedure, shortened: as §1
Penicillium digitatum [3] = experiment: as §2, with “TBZ-resistant” for “TBZ-sensitive”, “600” for “400”, “20” for “40”, “1%” for “0.5%”, “54.2%)” for “42.5%)”; format: functional
Fruit surface [4] = experiment: Drug residues on Citrus sinensis cvs. Salustiana (Salustiana oranges) fruit surface at 600 mg/L treated for 1 min at 20 degC postharvest measured after overnight incubation at 17 degC in presence of 2% SBC by GC analysis; format: ADME
Procedure, shortened: (§3)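 'Salustiana' oranges were washed with water and air-dried. They were dipped 1 or 3 min in TBZ 600 mg/L at 20 or 50 °C, or 1 min in TBZ 600 mg/L plus 2% SBC at 20 °C, then dried overnight at 17 °C in the dark. Surface residue was taken by water extraction and wax residue by chloroform extraction. Inner residue was measured in fruit after both extractions. Extracts were dried under N2, taken up in acetone and analysed by GC. Values are mg/kg on a whole-fruit basis.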

Penicillium digitatum [5] = experiment: Fungicidal activity against Penicillium digitatum infected Valenica oranges assessed as fruit weight loss at 400 mg/L treated for 1 min at 40 degC postharvest at 20 hr after fungal conidial inoculation measured after 14 days of storage at 17 degC in presence of 2% SBC (water Rvb = 9.20%); format: functional
Fruit [6] = experiment: Drug residues in Citrus sinensis cvs. Valencia late (Valencia oranges) at 400 mg/L treated for 1 min at 40 degC postharvest measured immediately post-drug treatment in presence of 0.5% SBC by GC analysis; format: ADME
Procedure, shortened: (§4)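 'Valencia' oranges were dipped 1 min in TBZ at 600 mg/L (20 °C, ±0.5, 1 or 2% wt/vol SBC), 400 mg/L (40 °C, ±SBC) or 200 mg/L (50 °C, alone), then air-dried. They were sampled at 0, 10 and 20 days at 17 °C. Peel of five fruit was frozen, and 5 g of homogenate was extracted with ethyl acetate/hexane (1/1) plus NaCl. The extract was dried under N2, taken up in acetone and analysed by GC. Results are mg/kg on a whole-fruit basis.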

Fruit [7] = experiment: Drug residues in Citrus sinensis cvs. Valencia late (Valencia oranges) at 600 mg/L treated for 1 min at 20 degC postharvest measured after 10 days of storage at 17 degC in presence of 1% SBC by GC analysis; format: ADME; procedure, shortened: as §4
Penicillium digitatum [8] = experiment: Fungicidal activity against Penicillium digitatum infected Valenica oranges assessed as fruit weight loss at 400 mg/L treated for 1 min at 40 degC postharvest at 20 hr after fungal conidial inoculation measured after 21 days of storage at 17 degC in presence of 0.5% SBC (water Rvb = 11.43%); format: functional
Penicillium digitatum [9] = experiment: Fungicidal activity against Penicillium digitatum infected Valenica oranges assessed as fruit weight loss at 600 mg/L treated for 1 min at 20 degC postharvest at 20 hr after fungal conidial inoculation measured after 7 days of storage at 17 degC in presence of 0.5% SBC (water Rvb = 3.90%); format: functional
Cuticular wax [10] = experiment: Drug residues in Citrus sinensis cvs. Salustiana (Salustiana oranges) cuticular wax at 600 mg/L treated for 3 min at 50 degC postharvest measured after overnight incubation at 17 degC by GC analysis; format: ADME; details: 0.05 h; procedure, shortened: as §3
Penicillium digitatum [11] = experiment: Fungicidal activity against TBZ-sensitive Penicillium digitatum infected Valencia oranges assessed as postharvest green mold incidence at 400 mg/L treated for 1 min at 40 degC at 20 hr after fungal conidial inoculation measured after 7 days of storage at 20 degC (water Rvb = 66.7%); format: functional
Penicillium digitatum [12] = experiment: Fungicidal activity against Penicillium digitatum infected Valenica oranges assessed as fruit weight loss at 600 mg/L treated for 1 min at 20 degC postharvest at 20 hr after fungal conidial inoculation measured after 7 days of storage at 17 degC in presence of 1% SBC (water Rvb = 3.89%); format: functional
Penicillium digitatum [13] = experiment: Fungicidal activity against Penicillium digitatum infected Valenica oranges assessed as fruit weight loss at 600 mg/L treated for 1 min at 20 degC postharvest at 20 hr after fungal conidial inoculation measured after 14 days of storage at 17 degC in presence of 1% SBC (water Rvb = 7.65%); format: functional
Penicillium digitatum [14] = experiment: Fungicidal activity against Penicillium digitatum infected Valenica oranges assessed as fruit weight loss at 200 mg/L treated for 1 min at 50 degC postharvest at 20 hr after fungal conidial inoculation measured after 7 days of storage at 17 degC (water Rvb = 3.23%); format: functional
Penicillium digitatum [15] = experiment: Fungicidal activity against Penicillium digitatum infected Valenica oranges assessed as fruit weight loss at 600 mg/L treated for 1 min at 20 degC postharvest at 20 hr after fungal conidial inoculation measured after 7 days of storage at 17 degC in presence of 2% SBC (water Rvb = 3.94%); format: functional
Penicillium digitatum [16] = experiment: Fungicidal activity against Penicillium digitatum infected Valenica oranges assessed as fruit weight loss at 400 mg/L treated for 1 min at 40 degC postharvest at 20 hr after fungal conidial inoculation measured after 14 days of storage at 17 degC (water Rvb = 6.24%); format: functional
Penicillium digitatum [17] = experiment: Fungicidal activity against TBZ-sensitive Penicillium digitatum infected Nova mandarins assessed as postharvest green mold incidence at 400 mg/L treated for 1 min at 40 degC at 20 hr after fungal conidial inoculation measured after 5 days of storage at 20 degC in presence of 2% SBC (water Rvb = 88.3%); format: functional; procedure, shortened: as §1
Fruit surface [18] = experiment: Drug residues on Citrus sinensis cvs. Salustiana (Salustiana oranges) fruit surface at 600 mg/L treated for 3 min at 50 degC postharvest measured after overnight incubation at 17 degC by GC analysis; format: ADME; details: 0.05 h; procedure, shortened: as §3
Cuticular wax [19] = experiment: Drug residues in Citrus sinensis cvs. Salustiana (Salustiana oranges) cuticular wax at 600 mg/L treated for 1 min at 50 degC postharvest measured after overnight incubation at 17 degC by GC analysis; format: ADME; procedure, shortened: as §3
Penicillium digitatum [20] = experiment: Fungicidal activity against TBZ-sensitive Penicillium digitatum infected Valencia oranges assessed as postharvest green mold incidence at 600 mg/L treated for 1 min at 20 degC at 20 hr after fungal conidial inoculation measured after 7 days of storage at 20 degC (water Rvb = 92.5%); format: functional
Penicillium digitatum [21] = experiment: Fungicidal activity against Penicillium digitatum infected Valenica oranges assessed as fruit weight loss at 600 mg/L treated for 1 min at 20 degC postharvest at 20 hr after fungal conidial inoculation measured after 21 days of storage at 17 degC in presence of 1% SBC (water Rvb = 11.20%); format: functional

## c1ccc2[nH]c(-c3cscn3)nc2c1 [THIABENDAZOLE]
Penicillium digitatum [1]
  Activity: 3.3%
Penicillium digitatum [2]
  Activity: 16.7%
Penicillium digitatum [3]
  Activity: 25%
Fruit surface [4]
  Drug uptake: 0.53 mg/kg
Penicillium digitatum [5]
  Activity: 9.45%
Fruit [6]
  Drug uptake: 0.79 mg/kg
Fruit [7]
  Drug uptake: 1.45 mg/kg
Penicillium digitatum [8]
  Activity: 12.23%
Penicillium digitatum [9]
  Activity: 4.28%
Cuticular wax [10]
  Drug uptake: 0.48 mg/kg
Penicillium digitatum [11]
  Activity: 14.2%
Penicillium digitatum [12]
  Activity: 4.33%
Penicillium digitatum [13]
  Activity: 8.47%
Penicillium digitatum [14]
  Activity: 2.98%
Penicillium digitatum [15]
  Activity: 4.81%
Penicillium digitatum [16]
  Activity: 6.26%
Penicillium digitatum [17]
  Activity: 3.3%
Fruit surface [18]
  Drug uptake: 0.69 mg/kg
Cuticular wax [19]
  Drug uptake: 0.54 mg/kg
Penicillium digitatum [20]
  Activity: 31.7%
Penicillium digitatum [21]
  Activity: 12.35%

Source: ChEMBL document CHEMBL3045217, “Factors affecting the synergy of thiabendazole, sodium bicarbonate, and heat to control postharvest green mold of citrus fruit” (J Agric Food Chem, 2008)
